Rows were chosen to be rich in hits. Some 1.9% of all compounds tested hit in one or more screens of this group.
FXN GAA850 act – FXN promoter activators, primary screen, cell-based, luciferase luminescence, HEK293 lucGAA850. AID 540364, 2011. activation, % at 6 µM. hit rate 0.56% among 360,000. HEK293 lucGAA850 FXN promoter luciferase reporter, 24 h; percent of 10 µM SAHA response;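 active = activation above the average of all compounds screened plus 3 SD, cutoff fixed separately per campaign, cut at about 7.5% in these data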
HIF act – HIF pathway transcriptional activators, primary screen, cell-based, U2OS HRE-luciferase, luminescence; U2OS HRE-luciferase reporter; normalized: DMSO 0%, desferrioxamine 100%; activation, % at 7.5 µM (by protocol); hit rate 0.32% among 300,000; AID 1910, 2009;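 active = mean activation of at least 10% of the iron chelator positive control signal, with at least half of replicates also reaching 10%; inconclusive = mean and replicate majority disagree about reaching 10%; inactive = mean and most replicates under 10%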
Calb FLC – C. albicans growth inhibition with fluconazole, primary screen, CaCi-2 strain, Alamar Blue fluorescence. C. albicans CaCi-2 + fluconazole, 48 h. hit rate 0.57% among 300,000. AID 1979, 2009. growth inhibition, % (test concentration not listed);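 active = growth inhibition above about 58% in most replicates, limit read from the data, passing the limit was not always enough; inconclusive = exactly half the replicates above a set limit; inactive = most replicates below a set limit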;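 also: all wells also contain fluconazole at 8 µg/ml as a sub-toxic cotreatment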
Neddyl block – inhibitors of cullin neddylation, primary screen, biochemical, TR-FRET, uHTS, NAE and Ubc12 | NEDD8-conjugating enzyme Ubc12 (Homo sapiens) + NEDD8-activating enzyme E1 regulatory … | inhibition, % at 25 µM | hit rate 0.58% among 360,000; in the data active = inhibition above about 36%
Target sequence (P61081 whole entry, looked up): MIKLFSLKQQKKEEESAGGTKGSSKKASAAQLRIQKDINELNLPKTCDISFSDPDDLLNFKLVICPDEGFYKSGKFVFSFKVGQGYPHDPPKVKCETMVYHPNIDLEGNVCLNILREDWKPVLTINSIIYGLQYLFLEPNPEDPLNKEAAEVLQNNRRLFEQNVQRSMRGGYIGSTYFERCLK
Target sequence (Q13564 whole entry, looked up): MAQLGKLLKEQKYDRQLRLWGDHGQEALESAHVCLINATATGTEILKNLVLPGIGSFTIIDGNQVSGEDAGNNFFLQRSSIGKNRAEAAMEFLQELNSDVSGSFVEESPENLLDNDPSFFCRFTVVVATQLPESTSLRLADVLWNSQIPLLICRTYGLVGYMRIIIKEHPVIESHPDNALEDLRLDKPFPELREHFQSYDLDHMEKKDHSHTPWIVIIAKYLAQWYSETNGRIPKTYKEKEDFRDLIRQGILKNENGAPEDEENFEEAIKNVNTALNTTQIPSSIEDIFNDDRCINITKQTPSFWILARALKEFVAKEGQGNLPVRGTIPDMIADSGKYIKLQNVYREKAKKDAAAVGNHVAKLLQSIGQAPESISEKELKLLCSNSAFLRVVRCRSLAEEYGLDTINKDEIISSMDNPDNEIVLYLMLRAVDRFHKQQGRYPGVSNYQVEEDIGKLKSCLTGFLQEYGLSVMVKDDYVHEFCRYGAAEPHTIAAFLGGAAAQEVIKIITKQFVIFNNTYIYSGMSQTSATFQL
procasp7 counter – procaspase-7 activators, primary screen, counter-screen for procaspase-3 activator project, biochemical, absorbance, HTS, human; recombinant procaspase-7, Ac-DEVD-pNA absorbance 405 nm; D23A/D198A/D206A triple mutant, cannot self-cleave; scale: DMSO 0, 5 µM enzyme 100; activation, % at 8.5 µM; hit rate 0.093% among 330,000; AID 463210, 2010;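 active = percent activation above the screen-wide mean plus 3 SD, cut at about 25% in these data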
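Assay system: Uncleavable procaspase-7 mutant enzyme | Input: 2 µM procaspase-7 mutant as dispensed | Timing: 1 h compound preincubation, 2 h substrate cleavage, 25 °C | Repeats: One well per compound | Control set: DMSO wells as 0%, DMSO with 5 µM added PC-7 as 100% | Technique: Epi-absorbance of released pNA at 405 nm, two timepoints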
procasp3 activ – activators of human procaspase-3 D3A mutant, primary screen, biochemical, absorbance, PC-3 D3A mutant, single concentration. hit rate 0.11% among 330,000. activation, % at 8.5 µM. recombinant procaspase-3 D3A, Ac-DEVD-pNA absorbance 405 nm. AID 463141, 2010. Caspase-3 (Homo sapiens), P42574;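 active = activation above the mean of all tested compounds plus 3 SD, cut at about 21% in these data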
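Assay system: Procaspase-3 D3A mutant, all three cleavage aspartates alanine. Buffer or medium: Zinc-free HEPES saline buffer with Triton X-100. Times: 1 h compound preincubation, 2 h substrate hydrolysis at 25 °C. Measured by: 405 nm absorbance of p-nitroaniline, reads at 0 and 120 min. Read-out basis: percent activation relative to control range. Replicates: singlicate.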
Numbers stand for hits; i = inactive; ? = inconclusive; nt = no result given.

SMILES	FXN GAA850 act	HIF act	Calb FLC	Neddyl block	procasp7 counter	procasp3 activ
COC(=O)C1=C(C)NC2=C(C(=O)CC(C)(C)C2)C1c1cnn(C)c1C (stereo not drawn)	i	nt	i	40	i	i
CCOC(=O)C1=C(C)NC(C)=C(C(=O)OCC)C1C(=O)OCC(=O)NCc1ccc(F)cc1	i	nt	nt	46.8	i	i
Oc1c(CN2CCOCC2)cc(COCc2ccccc2)c2cccnc12	i	53.0	82.6	i	i	i
O=C(CCc1ccccc1)NNC(=S)NC(=O)c1ccccc1	i	i	110.1	i	i	i
NC(=O)N1CCC2(CC1)NC(=O)N(c1ccccc1)N2	i	i	108.6	i	i	i
CCn1c(SCC(=O)Nc2nncs2)nnc1-c1ccco1	i	34	i	i	i	i
O=C(N/N=C/c1c(O)ccc2ccccc12)c1[nH]ncc1Br	i	115.4	i	i	i	i
CCCCN(C)C(=O)c1cc2cc3cc(OC)ccc3nc2o1	i	i	i	nt	i	i
Cc1ccc2c(CN3CC(C)CC(C)C3)cc(=O)oc2c1 (stereo not drawn)	i	i	i	i	i	i
COc1cc2c(OC(C)=O)c3c(c(-c4ccc5c(c4)OCO5)c2cc1OC)C(=O)OC3	i	i	i	nt	i	i
OCC[C@@H]1C[C@H](O)[C@@H](O)[C@]2(CCc3ccccc3O2)O1	i	i	i	i	i	i
O=C(Nc1nc2ccccc2[nH]1)C1CCC1	i	i	i	i	i	i
Fc1ccc(NC(=S)Nc2ccc3nccnc3c2)cc1	i	i	i	i	i	i
COC(CN1CCc2c(C)nc3c(C#N)cnn3c21)OC	i	i	i	nt	i	i
CCc1n[nH]c(=S)n1/N=C/c1ccc(-c2ccc(Br)cc2)o1	i	22	i	i	i	i
O=C1NC[C@@H](Cc2ccc(O)cc2)N(CCc2cc(C(F)(F)F)cc(C(F)(F)F)c2)C1=O	nt	nt	nt	i	nt	nt
Cc1ccc(C2C3=C(CC(C)(C)CC3=O)N=C3c4ccccc4C(=O)C32)cc1 (stereo not drawn)	i	i	85	i	i	i
COc1ccc(Cn2nnnc2CN(Cc2cc3ccc(C)cc3[nH]c2=O)C2CCCC2)cc1	i	i	i	i	i	i
CCOC(=O)c1c(C)[nH]c(C(=O)OCC(=O)N(CC(C)C)c2c(N)n(Cc3ccccc3)c(=O)[nH]c2=O)c1C	i	i	i	i	i	i
CC(NS(=O)(=O)c1ccc2[nH]c(=O)[nH]c2c1)c1ccc(F)cc1 (stereo not drawn)	i	nt	nt	i	nt	nt
CCC1Oc2ccccc2N(CC(=O)Nc2ccccc2OC)C1=O (stereo not drawn)	i	225	i	i	i	i
Cc1ccc(C(=O)NC(=S)NNC(=O)c2ccccc2[N+](=O)[O-])cc1	i	nt	113.5	i	i	i
O=C(O)Cn1c(=O)c(F)cn(C2CCCO2)c1=O (stereo not drawn)	i	i	i	i	i	i
CCc1nn(CCCC(=O)NC2CCCCC2C)c(=O)c2cc3occc3n12 (stereo not drawn)	i	nt	nt	i	nt	nt
CC(=O)Nc1cncc(-c2ccccc2C(C)=O)n1	i	nt	nt	i	nt	nt
SMILES	FXN GAA850 act	HIF act	Calb FLC	Neddyl block	procasp7 counter	procasp3 activ
CCOc1ccc(CN(C)C(=O)CCc2ccc(S(=O)(=O)N3CCCCCC3)cc2)cc1	i	nt	nt	i	i	i
CCOn1c(=O)c[n+]([O-])c2ccccc21	i	i	i	49	i	i
COc1cc(CN2C[C@@H](CO)O[C@@H](n3cnc4c(NCc5ccco5)ncnc43)C2)cc(OC)c1OC	i	nt	nt	i	nt	nt
O=C(/C=C/c1ccc([N+](=O)[O-])cc1)c1cccs1	i	i	i	i	i	i
CN(C)S(=O)(=O)c1cccc(NC(=S)N/N=C/c2ccc(O)c(O)c2O)c1	i	i	77	i	nt	nt
O=C(O)c1ccc(NC(=S)NC(=O)c2ccc(-c3ccccc3)cc2)cc1	i	i	84.4	i	i	i
COc1cc(/C=C(\CCC(=O)O)c2nc3ccccc3s2)ccc1OCC(=O)Nc1c(Cl)cccc1Cl	i	nt	nt	43.7	i	i
Cc1ccccc1C(=O)Nc1nnc([C@@H]2C[C@H](O)[C@@H](CO)O2)s1	i	nt	nt	i	nt	nt
Oc1c(C(c2ccc(Cl)cc2)N2CCCC2)cc(Cl)c2cccnc12 (stereo not drawn)	i	i	98.5	i	i	i
CC1CCN(Cc2c(C(=O)N/N=C/c3ccccc3O)nnn2-c2nonc2N)CC1	i	30.7	i	i	i	i
CSc1cnc2c(N)nc(N(C)C)nc2n1	i	i	95.1	i	i	i
Cc1ccc(OCCN2CCC2(C)C(=O)NCc2ccc(C(F)(F)F)cc2)cc1 (stereo not drawn)	i	nt	nt	i	nt	nt
Cc1ccc(Cn2c(Sc3ncccn3)nc3c2c(=O)[nH]c(=O)n3C)cc1	i	i	i	i	i	i
N#C/C(=C(/O)CSc1ccccn1)c1nc2ccccc2s1	i	i	i	i	i	i
CCN(C(=O)CSc1ncn[nH]1)C1CCCCC1	i	77	i	i	i	i
COCCNC(=O)[C@@H]1CSC2c3ccc(OC)c(OC)c3C(=O)N21 (stereo partly drawn)	i	i	i	nt	i	i
COc1ccc(C/C(O)=C(\C#N)c2nc3ccccc3s2)cc1	i	i	93.9	nt	i	i
CC(C)[C@H](NC(=O)c1ccco1)C(=O)OCc1cc(=O)n2c(n1)sc1ccccc12	i	20	i	i	i	i
CCCC(=O)N/C(N)=N/c1nc2ccccc2o1	i	i	i	i	i	i
CCOC(=O)/C(C#N)=C/C=C1\C=Cc2ccccc2N1CC	i	17.8	i	i	i	i
Cc1noc(NC(=O)c2ccc(Cl)c(Cl)c2)c1Cl	i	i	89	i	i	i
CCOC(=O)C1(C)CCCN(C(=O)COc2ccccc2)C1 (stereo not drawn)	i	nt	nt	i	nt	nt
Cc1cccc(NC(=O)Cn2nc(-c3ccco3)ccc2=O)c1C	i	i	i	43	i	i
O=C(NS(=O)(=O)N1CCOCC1)C1=C(N2CCCC2)COC1=O	i	nt	nt	i	i	i

Screening data (PubChem BioAssay)
